TRPC6 inhibitor: inhibitors of mouse TRPC6 channel. HEK293-TRPC6, membrane potential dye, ACh-evoked depolarization; active compounds read low. B-score at 10 µM. 310,000 compounds, 1.1% hits. AID 2553;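 active = B-score under library mean minus 3 SD, initial fluorescence not abnormally high, positive integrated signal ratio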;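 note: B-score derived from integrated fluorescence ratio over the kinetic read; more negative B-score means stronger inhibition of depolarization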
Target sequence (Q61143 whole entry, looked up): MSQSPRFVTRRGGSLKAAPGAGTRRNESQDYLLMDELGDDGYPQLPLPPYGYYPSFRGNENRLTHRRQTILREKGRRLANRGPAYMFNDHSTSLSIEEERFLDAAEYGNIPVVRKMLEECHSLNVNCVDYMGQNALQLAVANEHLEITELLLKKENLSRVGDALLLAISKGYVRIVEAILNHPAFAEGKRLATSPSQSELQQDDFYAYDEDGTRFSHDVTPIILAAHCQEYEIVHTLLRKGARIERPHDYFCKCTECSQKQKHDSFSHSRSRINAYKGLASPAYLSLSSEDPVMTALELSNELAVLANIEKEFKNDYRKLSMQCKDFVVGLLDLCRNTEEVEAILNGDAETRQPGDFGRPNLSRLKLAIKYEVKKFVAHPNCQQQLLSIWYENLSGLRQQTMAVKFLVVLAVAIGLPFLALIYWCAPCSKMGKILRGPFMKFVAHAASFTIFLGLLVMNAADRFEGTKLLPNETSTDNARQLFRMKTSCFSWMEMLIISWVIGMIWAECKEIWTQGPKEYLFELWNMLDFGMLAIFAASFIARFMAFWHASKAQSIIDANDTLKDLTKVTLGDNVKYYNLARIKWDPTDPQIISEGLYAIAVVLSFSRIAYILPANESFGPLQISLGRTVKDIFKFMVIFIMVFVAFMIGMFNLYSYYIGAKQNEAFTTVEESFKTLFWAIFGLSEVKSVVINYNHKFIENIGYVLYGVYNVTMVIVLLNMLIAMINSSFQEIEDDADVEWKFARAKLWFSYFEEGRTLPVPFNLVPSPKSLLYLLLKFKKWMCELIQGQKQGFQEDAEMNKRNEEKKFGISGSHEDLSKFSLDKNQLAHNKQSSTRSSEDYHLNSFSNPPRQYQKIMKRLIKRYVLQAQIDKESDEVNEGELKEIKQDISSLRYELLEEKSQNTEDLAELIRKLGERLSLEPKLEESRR
TRPC4 block: inhibitors of mouse TRPC4 channel | Q9QUQ5 | HEK293 TRPC4beta/mu-opioid, DAMGO-evoked Fluo4 calcium flux; active compounds read low | B-score at 10 µM | 300,000 compounds, 0.39% hits;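 active = B-score over 3 SD under the library average, no early fluorescence shift, positive overall ratio signal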
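Material: HEK293 cells with stable TRPC4beta plus mu-opioid receptor expression; probe or stimulus: DAMGO in two steps, submaximal then maximal; technique: Fluo4 calcium fluorescence by kinetic imaging, 5 s 1 Hz baseline; measure: integrated fluorescence ratio relative to baseline, converted to per-well B score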
DSG3 Ab inh: human desmoglein-3 autoantibody binding inhibition; AID 588358; P32926; binding (percent of control), % at 10 µM; DSG3-coupled beads, scFv-anti-DSG3-GFP binding, flow cytometry; active compounds read low; 310,000 compounds, 0.48% hits;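 active = binding more than 3 SD below its plate's average and above zero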;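 note: hits lower antibody fragment binding to DSG3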
TRPC4 PAM: TRPC4 (mouse) allosteric potentiation. B-score at 10 µM. HEK293 TRPC4beta/mu-opioid, DAMGO EC20, Fluo-4 Ca2+ flux; active compounds read high. 310,000 compounds, 0.42% hits. AID 2227. Q9QUQ5;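 active = B-score of calcium response area above 5 SD of library B-scores, with initial fluorescence ratio within 5 SD of library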
TRPC6 act: activators of mouse TRPC6 channel | Q61143 | HEK293-TRPC6 membrane potential dye fluorescence; active compounds read high | B-score at 10 µM | 310,000 compounds, 0.13% hits;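 active = B-score of the integrated fluorescence ratio above library mean plus 3 SD, and starting fluorescence ratio within library mean plus 5 SD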;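 note: higher score means more depolarization so channel activation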
TRPC4 agonist: TRPC4 (mouse) channel activation; 310,000 compounds, 0.49% hits; Q9QUQ5; B-score at 10 µM; HEK293 TRPC4beta/mu-opioid, Fluo4 calcium fluorescence; active compounds read high;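 active = B-score above 5 SD of library B-scores, and initial fluorescence ratio not above library mean plus 5 SD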;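 note: positive B-score marks a calcium rise read as TRPC4 activation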
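Assay system: HEK293 cells stably co-expressing mouse TRPC4beta and mu-opioid receptor / Timing: Fluo4 dye loading 45 min at room temperature, 110 s recording / Signal: Fluo4 calcium-sensitive dye fluorescence, kinetic, 1 Hz baseline / Read-out: integrated baseline-normalised fluorescence ratio, converted to per-well B score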
Numbers stand for hits; i = inactive; nt = not tested or not shown. Compounds with a hit are over-represented: about 2.5% of the library has one in this group of screens.

SMILES | TRPC6 inhibitor | TRPC4 block | DSG3 Ab inh | TRPC4 PAM | TRPC6 act | TRPC4 agonist
CCN(CC)c1nc(N2CCOCC2)nc2ccccc12 | i | -6 | i | i | i | i
Cc1cc(NC(=O)c2cnn3cccnc23)no1 | i | i | i | i | i | i
CCOC(=O)c1ccc(N/C=C/C(=O)c2ccccc2)cc1 | i | i | i | i | i | i
CC(NC(=O)C(c1ccccc1)c1ccccc1)C(=O)N1CCCCC1 (configuration not stated) | i | i | i | i | i | i
CC(=O)Nc1ccc(NC2CCCCC2NS(=O)(=O)c2ccc(Cl)cc2)cc1 (configuration not stated) | i | i | i | i | i | i
Cc1ccc(NC(=O)Cn2c(=O)c3cccn3c3ccccc32)c(Cl)c1 | i | i | 32 | i | i | i
COc1ccc(N2CCN(C(=O)C3CCN(C(=O)c4cccc(Cl)c4)CC3)CC2)cc1 | i | i | i | i | i | i
CCOc1ccc(NC(=O)CN(C)C(=O)C2CCN(C(=O)Nc3ccccc3)CC2)cc1OCC | nt | nt | i | nt | nt | nt
O=C(c1cccc(NS(=O)(=O)c2ccc(F)c(F)c2)c1)N1CCN(Cc2ccccc2)CC1 | i | i | i | i | i | 81
COc1cc2c(cc1OC)C(C)N(C(=O)Cn1ncc3c1-c1ccccc1OC3)CC2 (configuration not stated) | i | i | 89 | i | i | i
COc1ccc(/C=N/NC(=O)COc2ccc(Cl)cc2Cl)cc1Cn1nc(C)cc1C | i | i | i | i | i | i
CCOc1cccc(CN2CCCC(C(=O)c3cccc(C(F)(F)F)c3)C2)c1O (configuration not stated) | i | -6 | i | i | i | i
COc1ccc(C(CNC(=O)c2ccccc2SC)N(C)C)cc1 (configuration not stated) | i | i | i | i | i | 88
CC(=O)c1sc(-c2ccccc2)cc1NS(=O)(=O)c1ccc(C)cc1 | i | i | i | i | i | i
Cc1cccc(OCC(=O)Nc2cc(S(=O)(=O)N3CCCCC3)ccc2N2CCN(C)CC2)c1 | i | i | i | 11 | i | i
C=CCN(C)CC/C=C1\c2ccccc2CSc2ccccc21 | i | -5 | nt | i | i | i
COCCCn1c(=O)c2ccccc2n(Cc2ccccc2)c1=O | i | i | 100.4 | i | i | i
Cc1cccc(N(C)S(=O)(=O)c2ccc3c(c2)C(C)(C)C(=O)N3C)c1 | i | i | i | i | i | i
CCCN(C(=O)CCl)C1=CCCCC1 | i | i | i | i | i | i
Cc1cccc(NC(=O)c2cc(S(=O)(=O)N3CCCC3)cn2C)c1 | i | i | i | i | i | i
O=C(CCCc1c[nH]c2ccccc12)N[C@@H](Cc1c[nH]c2ccccc12)C(=O)O | i | i | i | i | i | i
COc1cc(C(=O)N(CCc2ccccc2)C2=CC3CCC(C2)N3C)cc(OC)c1OC (configuration not stated) | i | -7 | i | i | i | i
Cc1ccccc1C(=O)Nc1ccc(C(=O)N/N=C/c2ccncc2)cc1 | i | -6 | i | i | i | i
CC(NC(=O)C(=O)N/N=C\c1cccc([N+](=O)[O-])c1)c1ccccc1 (configuration not stated) | i | i | i | i | i | i
O=C(/C=C/c1ccccc1)NC(=S)NNC(=O)Cc1cccs1 | i | i | i | i | i | i
SMILES | TRPC6 inhibitor | TRPC4 block | DSG3 Ab inh | TRPC4 PAM | TRPC6 act | TRPC4 agonist
COc1ccc(CNC(=O)CCC(=O)n2ncc3cc(C)ccc32)cc1 | i | i | 76 | i | i | i
CNc1c(NC(=O)c2ccc3c(c2)OCO3)c(=O)oc2ccccc12 | i | i | nt | i | i | i
O=C1CC(c2cccc([N+](=O)[O-])c2)c2ccc3ccccc3c2N1 (configuration not stated) | i | i | i | 11 | i | i
CC(=O)c1ccc(N2CCN(c3ccc(S(=O)(=O)NCCCN(C)C)cc3[N+](=O)[O-])CC2)cc1 | i | i | i | 26 | i | i
C[C@@H](NC(=O)c1nc[nH]c1C(=O)NCC(=O)OCc1ccccc1)c1ccccc1 | i | i | i | i | i | i
Cc1ccc(CN2CCN(Cc3cccc4nccnc34)CC2CCO)cc1 (configuration not stated) | i | i | i | i | i | i
COc1ccc(/C=C/CN2CCCC(C(=O)c3ccc(OC)c(F)c3)C2)cc1 (configuration not stated) | i | i | i | i | i | 131
CCCC(=O)N1CCc2cc(-c3nc(N)sc3C)ccc21 | i | i | i | i | i | 101
Cc1ccc(-n2nc(-c3cccs3)cc2C(=O)NCC2CCCO2)c(C)c1 (configuration not stated) | i | -7 | i | i | i | 55
CCOC(=O)C1=C(N)OC2=C(C(=O)CC(C)(C)C2)C1c1ccc(CC)s1 (configuration not stated) | i | i | i | 16 | i | i
COc1ccc(C(=O)NNC(=S)NC(=O)C(C)(C)C)cc1 | i | i | i | i | i | 225
CC(=O)Nc1ccc(S(=O)(=O)NCC(=O)NC(C)c2ccc(S(N)(=O)=O)cc2)cc1 (configuration not stated) | i | i | i | i | i | i
OC1CCN(Cc2cccc3ccccc23)CC1 | i | i | i | i | i | i
CN(C)C(CNC(=O)c1ccc2nc[nH]c2c1)c1ccccc1 (configuration not stated) | i | i | i | i | i | 142
CCCCCCCCNC(CO)(CO)CO | i | i | i | i | i | i
CCOC(=O)C1CCN(c2cc3c(cc2NC(=O)c2ccccc2Br)n(C)c(=O)n3C)CC1 | i | i | i | i | i | i
NC(=O)Cc1ccc(C(=O)c2ccc(F)cc2)s1 | i | i | 74.6 | i | i | i
CC(C)OCCCN1CN(S(=O)(=O)c2ccc(Cl)cc2)c2nc3ccccc3nc21 | i | i | i | i | i | i
CS(=O)(=O)Nc1ccccc1C(=O)Nc1ccccc1Cl | i | i | 66.2 | i | i | i
CCOC(=O)c1cc2c(=O)n3ccccc3nc2n(CCOC)c1=NC(=O)C(C)(C)C | i | i | i | i | i | 152
CCSc1nnc(Nc2ccc(C)cc2)s1 | i | i | i | i | i | i
O=C(Nc1ccnn1C1CCN(CCCC2CCCC2)CC1)c1ccccc1Cl | i | -8 | i | i | i | i
c1ccc(-c2ccccc2OCCOCCN2CCCCC2)cc1 | i | -5 | i | i | i | i
COC(=O)c1ccc(NC(=O)CN2C(=O)CC(C)S(=O)(=O)c3ccccc32)cc1 (configuration not stated) | i | i | i | i | i | i
c1ccc2c(NCC3CCCO3)nc(N3CCCCC3)nc2c1 (configuration not stated) | i | i | i | i | i | i
O=C(C[C@H]1C/C=C\CCC(=O)O[C@@H](c2ccccc2)CNC1=O)NCCO | nt | nt | i | nt | nt | nt
CC(C)CNS(=O)(=O)c1ccc(CCC(=O)NCCc2ccccc2)cc1 | i | i | i | i | i | i
CN(C)S(=O)(=O)c1ccc(N2CCCC2)c(C(=O)N2CCC(C(N)=O)CC2)c1 | i | i | i | i | i | i
CCC(C)(C)NC(=O)C(c1sccc1C)N(Cc1ccco1)C(=O)c1csnn1 (configuration not stated) | -5.8 | i | i | i | i | i
Clc1ccc(OCCCN2CCCCC2)c(Br)c1 | i | i | i | i | i | i

Source: PubChem
